Experimental data gathered from unrelated publications.
Lines come from different studies, so protocols differ.
Target: Serine/threonine-protein kinase 25 (STK25, Homo sapiens, UniProt O00506)

SMILES	observed	mode	method	concentration	endpoint	result
CCN(CC)CCNC(=O)c1c(C)[nH]c(/C=C2\C(=O)Nc3ccc(F)cc32)c1C	cell-free assay	–	–	0.5 µM	remaining signal	76.1%
Cn1cncc1C1=CN(c2ncnc3[nH]cnc23)CCS1	enzyme activity	inhibitor	radiometric	50 nM	inhibition	13.5%
Cn1c2c(c3ccc(Cl)c(Cl)c31)C(C#N)C1(CCOCC1)NC2=O (centres unmarked)	thermal stability	–	DSF	10 µM	ΔTm	0.4 °C
C#Cc1cccc(Nc2ncnc3cc(OCCOC)c(OCCOC)cc23)c1	cell-free assay	–	–	0.5 µM	remaining signal	99.4%
CC(=O)c1c(NS(C)(=O)=O)c2cc(-c3ccc(Cl)cc3)c(-c3ccc(Cl)cc3Cl)nc2n(C)c1=O	cell-free assay	–	competition with immobilised ligand	1 µM	remaining binding	100%
CC1(C)NC(=O)c2[nH]c3c(Cl)c(Cl)ccc3c2C1C#N (centres unmarked)	thermal stability	–	DSF	10 µM	ΔTm	1.6 °C
O=C(NCc1ncc(C(F)(F)F)cc1Cl)c1ccc2c(c1)C1(CCS(=O)(=O)CC1)[C@H](C1CC1)N2S(=O)(=O)c1ccc(F)cc1	cell-free assay	–	competition with immobilised ligand	1 µM	remaining binding	100%
c1ccc(CNc2nc(N3CCOc4ccccc43)nc3c2CCCC3)cc1	target engagement in cells	inhibitor	chemoproteomics	20 mM	inhibition	34.6%
COc1ccc2c(O[C@@H]3C[C@H]4C(=O)N[C@]5(C(=O)O)CC5/C=C\CCCCC[C@H](NC(=O)OC5CCCC5)C(=O)N4C3)cc(-c3csc(NC(=O)C(C)C)n3)nc2c1C (some centres unmarked)	cell-free assay	–	competition with immobilised ligand	1 µM	remaining binding	100%
CN(C)c1ncc(F)c(-c2cnn3ncccc23)n1	binding	–	–	1 µM	remaining binding	100%
Cc1cc(C)c(-n2ccn3nc(-c4cccnc4)cc23)cc1NC(=O)c1cc(C#N)cc(S(F)(F)(F)(F)F)c1	cell-free assay	–	competition with immobilised ligand	0.1 µM	remaining binding	79.1%
COc1cc2ncnc(Nc3ccc(Oc4ccccc4)cc3C)c2cc1OC	enzyme activity	inhibitor	–	1 µM	inhibition	-2%
CN1CCC2(CC1)NC(=O)c1c(c3ccc(Cl)c(Cl)c3n1C)C2C#N (racemic)	thermal stability	–	DSF	10 µM	ΔTm	0.3 °C
O=C(Nc1cnn(-c2csc(C(=O)NC3COC3)c2)c1)Nc1ccccc1Cl	enzyme activity	inhibitor	–	5 µM	remaining activity	106%
CC(C)(C)c1nc2c(s1)c1nc(N)ncc1c1ccc(NS(=O)(=O)c3c(F)cccc3F)c(F)c12	enzyme activity	inhibitor	radiometric	1 µM	remaining activity	57%
C[C@H](c1cccc(C#N)c1)n1cc(Cl)cc(C(N)=O)c1=N	cell-free assay	–	competition with immobilised ligand	1 µM	remaining binding	100%
O=C1NC(=O)c2cc(Nc3ccc(F)cc3)c(Nc3ccc(F)cc3)cc21	cell-free assay	–	–	0.5 µM	remaining signal	101%
Nc1ncnc2occ(-c3ccc(NC(=O)Nc4cc(C(F)(F)F)ccc4F)cc3)c12	cell-free assay	inhibitor	–	20 µM	remaining signal	77%
O=C(Nc1cnn(-c2csc(C(=O)NC3COC3)c2)c1)Nc1c(F)cccc1Cl	enzyme activity	inhibitor	–	5 µM	remaining activity	96.1%
CO[C@@H](C)c1c(Nc2ccc([C@H](N(C)C(=O)C3CCS(=O)(=O)CC3)C(F)(F)F)cc2)cnc2cc(Cl)nn12	cell-free assay	–	competition with immobilised ligand	1 µM	remaining binding	87%
COc1cc2ncnc(Nc3ccc(F)c(Cl)c3)c2cc1OCCCN1CCOCC1	cell-free assay	–	–	0.5 µM	remaining signal	97.4%
CCCCNc1ncc2c(-c3ccc(F)cc3)nn(C[C@H]3CC[C@H](N)CC3)c2n1	target engagement in cells	inhibitor	chemoproteomics	20 mM	inhibition	5.7%
COc1cc(-c2cc(-c3ccc(N4CCNCC4)cc3)cnc2C)cc(OC)c1OC	enzyme activity	inhibitor	–	1 µM	inhibition	2%
C[C@@H]1CN(c2cc(-c3n[nH]c4ccc(OC5(C)CC5)cc34)ncn2)C[C@H](C)O1	cell-free assay	–	competition with immobilised ligand	0.1 µM	remaining binding	100%
Cc1cc(NC(=O)c2cccc3cc(-c4cccc5[nH]nc(N)c45)ccc23)ccc1F	enzyme activity	inhibitor	–	0.1 µM	activity vs control	92%
Cc1cnc(NC2CCOCC2)nc1-n1cnc(C(=O)NC(CN)c2cc(F)cc(Cl)c2)c1 (centres unmarked)	enzyme activity	inhibitor	radiometric	1 µM	remaining activity	71%
